Assay results pooled from the literature.
Each line is one published result; the experiments were not run side by side.

Structure (SMILES) | tested on | test | system | conditions | measurement | value
C=C(CC(=O)OCOC(=O)OC(C)C)C(=O)O | – | – | PAMPA | 10 µM, 4 h, pH 7.4 | Papp | < 1 ×10⁻⁶ cm/s
COc1cccc2c(N3CCC(CCP(=O)(O)O)CC3)ncnc12 | EMT6 | – | female BALB/c, tumour | subcutaneous, 50 mg/kg, tumour-bearing | half-life | 396 min
COCC(=O)N1CCC[C@H](C(=O)NCc2nc(-c3ccc(C#N)cc3)cs2)C1 | – | – | male Sprague-Dawley rat, plasma | oral, 3 mg/kg | AUC | 120 µM·h
O=c1[nH]cc(F)c(=O)[nH]1 | PC-9 | cell growth or viability, CCK-8 | – | 50 µM | viability | 31.9%
C[C@H]1Oc2cc(cnc2N)-c2c(nn(C)c2C#N)CN(C)C(=O)c2ccc(F)cc21 | – | – | male Sprague-Dawley rat, plasma | oral, 5 mg/kg, single dose | AUC(0-t) | 1780 ng·h/mL
O=C1CCC(N2C(=O)c3cccc(NCc4cn(Cc5ccc(-c6nc7cc(-c8ccccc8)ccn7c6Nc6ccc(C(=O)O)cc6)cc5)nn4)c3C2=O)C(=O)N1 (stereo not drawn) | HCT-116 | cell growth or viability | – | 72 h | CC50 | 193 µM
COc1nc(-c2cccc(-c3ccccc3)c2C)ccc1CNCCNC(=O)CCCCCCCCCCC(=O)N1CCN(CCNC(=O)c2cc3c(=O)n4cccc(C)c4nc3n(CCc3cccs3)c2=N)CC1 | – | – | male Sprague-Dawley rat, plasma | intraperitoneal, 4 mg/kg | AUC(0-inf) | 2450 ng·h/mL
COCC(=O)N1CCC[C@H](C(=O)NCc2nc(-c3ccccc3)cs2)C1 | – | – | male Sprague-Dawley rat, plasma | oral, 3 mg/kg | AUC | 110 µM·h
CN(Cc1cn(Cc2ccc(-c3nc4cc(-c5ccccc5)ccn4c3Nc3ccc(C(=O)O)cc3)cc2)nn1)c1cccc2c1C(=O)N(C1CCC(=O)NC1=O)C2=O (stereo not drawn) | HCT-116 | cell growth or viability | – | 72 h | CC50 | 190 µM
